# Test results taken from ChEMBL document CHEMBL3271970, “Radiopharmaceuticals. 16. Halogenated dopamine analogs. Synthesis and radiolabeling of 6-iododopamine and tissue distribution studies in animals” (J Med Chem, 1976).
# Assays:
# Liver [1] = assay: Biodistribution in liver of mongrel dog assessed per organ at 1.29 x 10^-6 mol, iv measured after 2 hrs; format: ADME, organism-based, Canis lupus familiaris; conditions: in vivo
# Method in brief: (§1)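 Radioiodinated ([123I] or [131I]) 6-iododopamine in water or saline, used within 30 min of preparation. Given iv at 1.29 × 10^-6 mol/dog; one dog per time point, killed at 2 or 24 h. Large organs counted as three samples and averaged; adrenals and thyroid taken intact and counted. Expressed as % dose/organ.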
# Liver [2] = assay: Biodistribution in liver of mongrel dog assessed per organ at 1.29 x 10^-6 mol, iv measured after 24 hrs; format: ADME, organism-based, Canis lupus familiaris; conditions: in vivo; method in brief: as §1
# [3] = Biodistribution in kidney of mongrel dog assessed per organ at 1.29 x 10^-6 mol, iv measured after 2 hrs; format: ADME, organism-based, Canis lupus familiaris; conditions: in vivo; method in brief: as §1
# [4] = Biodistribution in kidney of mongrel dog assessed per organ at 1.29 x 10^-6 mol, iv measured after 24 hrs; format: ADME, organism-based, Canis lupus familiaris; conditions: in vivo; method in brief: as §1
# [5] = Biodistribution in adrenal medulla of mongrel dog assessed per organ at 1.29 x 10^-6 mol, iv measured after 2 hrs; format: ADME, organism-based, Canis lupus familiaris; conditions: in vivo; method in brief: as §1
# [6] = Biodistribution in adrenal medulla of mongrel dog assessed per organ at 1.29 x 10^-6 mol, iv measured after 24 hrs; format: ADME, organism-based, Canis lupus familiaris; conditions: in vivo; method in brief: as §1
# [7] = Biodistribution in adrenal cortex of mongrel dog assessed per organ at 1.29 x 10^-6 mol, iv measured after 2 hrs; format: ADME, organism-based, Canis lupus familiaris; conditions: in vivo; method in brief: as §1
# [8] = Biodistribution in adrenal cortex of mongrel dog assessed per organ at 1.29 x 10^-6 mol, iv measured after 24 hrs; format: ADME, organism-based, Canis lupus familiaris; conditions: in vivo; method in brief: as §1
# [9] = Biodistribution in thyroid gland of mongrel dog assessed per organ at 1.29 x 10^-6 mol, iv measured after 2 hrs; format: ADME, organism-based, Canis lupus familiaris; conditions: in vivo
# Method in brief: (§2)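 Radioiodine-labelled tracer given at 1.29 × 10^-6 mol/dog. One dog per time point, killed at 2 or 24 h. Thyroids and other small organs were taken intact and counted. Large organs were sampled three times and averaged. Result given as % dose/organ.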
# [10] = Biodistribution in thyroid gland of mongrel dog assessed per organ at 1.29 x 10^-6 mol, iv measured after 24 hrs; format: ADME, organism-based, Canis lupus familiaris; conditions: in vivo; method in brief: as §2
# Adrenal medulla [11] = assay: Biodistribution in adrenal medulla of rat assessed per organ at 3.6 x 10^-8 mol, iv measured after 5 mins; format: ADME, organism-based; conditions: in vivo
# Method in brief: (§3)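 [131I]-6-iododopamine in water or saline, used within 30 min of preparation. Injected iv at 3.6 × 10^-8 mol/rat. Rats killed by ether overdose at 5, 30 or 60 min, or at 2, 4 or 24 h. Tissue radioactivity expressed as % dose/organ, mean ± SD of four rats.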
# Adrenal medulla [12] = assay: Biodistribution in adrenal medulla of rat assessed per organ at 3.6 x 10^-8 mol, iv measured after 30 mins; format: ADME, organism-based; conditions: in vivo, 0.5 h; method in brief: as §3
# Adrenal medulla [13] = assay: Biodistribution in adrenal medulla of rat assessed per organ at 3.6 x 10^-8 mol, iv measured after 60 mins; format: ADME, organism-based; conditions: in vivo, 1 h; method in brief: as §3
# Adrenal medulla [14] = assay: Biodistribution in adrenal medulla of rat assessed per organ at 3.6 x 10^-8 mol, iv measured after 2 hrs; format: ADME, organism-based; conditions: in vivo; method in brief: as §3
# Adrenal medulla [15] = assay: Biodistribution in adrenal medulla of rat assessed per organ at 3.6 x 10^-8 mol, iv measured after 4 hrs; format: ADME, organism-based; conditions: in vivo; method in brief: as §3
# Adrenal medulla [16] = assay: Biodistribution in adrenal medulla of rat assessed per organ at 3.6 x 10^-8 mol, iv measured after 24 hrs; format: ADME, organism-based; conditions: in vivo; method in brief: as §3
# Rattus norvegicus [17] = assay: Biodistribution in adrenal cortex of rat assessed per organ at 3.6 x 10^-8 mol, iv measured after 5 mins; format: ADME, organism-based; conditions: in vivo; method in brief: as §3
# Rattus norvegicus [18] = assay: Biodistribution in adrenal cortex of rat assessed per organ at 3.6 x 10^-8 mol, iv measured after 30 mins; format: ADME, organism-based; conditions: in vivo, 0.5 h; method in brief: as §3
# Rattus norvegicus [19] = assay: Biodistribution in adrenal cortex of rat assessed per organ at 3.6 x 10^-8 mol, iv measured after 60 mins; format: ADME, organism-based; conditions: in vivo, 1 h; method in brief: as §3
# Rattus norvegicus [20] = assay: Biodistribution in adrenal cortex of rat assessed per organ at 3.6 x 10^-8 mol, iv measured after 2 hrs; format: ADME, organism-based; conditions: in vivo; method in brief: as §3
# Rattus norvegicus [21] = assay: Biodistribution in adrenal cortex of rat assessed per organ at 3.6 x 10^-8 mol, iv measured after 4 hrs; format: ADME, organism-based; conditions: in vivo; method in brief: as §3
# Rattus norvegicus [22] = assay: Biodistribution in adrenal cortex of rat assessed per organ at 3.6 x 10^-8 mol, iv measured after 24 hrs; format: ADME, organism-based; conditions: in vivo; method in brief: as §3
# Liver [23] = assay: Biodistribution in liver of rat assessed per organ at 3.6 x 10^-8 mol, iv measured after 5 mins; format: ADME, organism-based; conditions: in vivo
# Method in brief: (§4)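 [131I]-labelled tracer in water or saline, injected within 30 min of preparation. Rats given 3.6 × 10^-8 mol/rat iv, killed by ether overdose at each time point. Organs excised and radioactivity counted as % dose/organ, mean ± SD of four rats.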
# Liver [24] = assay: Biodistribution in liver of rat assessed per organ at 3.6 x 10^-8 mol, iv measured after 30 mins; format: ADME, organism-based; conditions: in vivo, 0.5 h; method in brief: as §4
# Liver [25] = assay: Biodistribution in liver of rat assessed per organ at 3.6 x 10^-8 mol, iv measured after 60 mins; format: ADME, organism-based; conditions: in vivo, 1 h; method in brief: as §4
# Liver [26] = assay: Biodistribution in liver of rat assessed per organ at 3.6 x 10^-8 mol, iv measured after 2 hrs; format: ADME, organism-based; conditions: in vivo; method in brief: as §4
# Liver [27] = assay: Biodistribution in liver of rat assessed per organ at 3.6 x 10^-8 mol, iv measured after 4 hrs; format: ADME, organism-based; conditions: in vivo; method in brief: as §4
# Liver [28] = assay: Biodistribution in liver of rat assessed per organ at 3.6 x 10^-8 mol, iv measured after 24 hrs; format: ADME, organism-based; conditions: in vivo; method in brief: as §4
# Kidney [29] = assay: Biodistribution in kidney of rat assessed per organ at 3.6 x 10^-8 mol, iv measured after 5 mins; format: ADME, organism-based; conditions: in vivo; method in brief: as §3
# Kidney [30] = assay: Biodistribution in kidney of rat assessed per organ at 3.6 x 10^-8 mol, iv measured after 30 mins; format: ADME, organism-based; conditions: in vivo, 0.5 h; method in brief: as §3
# Kidney [31] = assay: Biodistribution in kidney of rat assessed per organ at 3.6 x 10^-8 mol, iv measured after 60 mins; format: ADME, organism-based; conditions: in vivo, 1 h; method in brief: as §3
# Kidney [32] = assay: Biodistribution in kidney of rat assessed per organ at 3.6 x 10^-8 mol, iv measured after 2 hrs; format: ADME, organism-based; conditions: in vivo; method in brief: as §3
# Kidney [33] = assay: Biodistribution in kidney of rat assessed per organ at 3.6 x 10^-8 mol, iv measured after 4 hrs; format: ADME, organism-based; conditions: in vivo; method in brief: as §3
# Kidney [34] = assay: Biodistribution in kidney of rat assessed per organ at 3.6 x 10^-8 mol, iv measured after 24 hrs; format: ADME, organism-based; conditions: in vivo; method in brief: as §3
# Rattus norvegicus [35] = assay: Biodistribution in thyroid gland of rat assessed per organ at 3.6 x 10^-8 mol, iv measured after 5 mins; format: ADME, organism-based; conditions: in vivo; method in brief: as §4
smiles,measurement,setting,value
Br.NCCc1cc(O)c(O)cc1[131I],Drug uptake,Liver [1],2.24 %ID
same,Drug uptake,Liver [2],0.48 %ID
same,Drug uptake,[3],0.77 %ID
same,Drug uptake,[4],0.075 %ID
same,Drug uptake,[5],0.0062 %ID
same,Drug uptake,[6],0.0021 %ID
same,Drug uptake,[7],0.0092 %ID
same,Drug uptake,[8],0.0104 %ID
same,Drug uptake,[9],0.026 %ID
same,Drug uptake,[10],0.48 %ID
same,Drug uptake,Adrenal medulla [11],0.0247 %ID
same,Drug uptake,Adrenal medulla [12],0.0138 %ID
same,Drug uptake,Adrenal medulla [13],0.0038 %ID
same,Drug uptake,Adrenal medulla [14],0.0035 %ID
same,Drug uptake,Adrenal medulla [15],0.0047 %ID
same,Drug uptake,Adrenal medulla [16],0.0021 %ID
same,Drug uptake,Rattus norvegicus [17],0.0098 %ID
same,Drug uptake,Rattus norvegicus [18],0.0062 %ID
same,Drug uptake,Rattus norvegicus [19],0.007 %ID
same,Drug uptake,Rattus norvegicus [20],0.0028 %ID
same,Drug uptake,Rattus norvegicus [21],0.002 %ID
same,Drug uptake,Rattus norvegicus [22],0.000081 %ID
same,Drug uptake,Liver [23],4.58 %ID
same,Drug uptake,Liver [24],2.36 %ID
same,Drug uptake,Liver [25],0.67 %ID
same,Drug uptake,Liver [26],0.33 %ID
same,Drug uptake,Liver [27],0.265 %ID
same,Drug uptake,Liver [28],0.072 %ID
same,Drug uptake,Kidney [29],3.55 %ID
same,Drug uptake,Kidney [30],2.37 %ID
same,Drug uptake,Kidney [31],0.72 %ID
same,Drug uptake,Kidney [32],0.168 %ID
same,Drug uptake,Kidney [33],0.194 %ID
same,Drug uptake,Kidney [34],0.024 %ID
same,Drug uptake,Rattus norvegicus [35],0.029 %ID
